What was measured:
Assay type in all cases: functional
[1] = test system: SK-MEL-5; test: Growth inhibition of human SK-MEL-5 cells after 48 hrs by sulforhodamine B assay; details: SK-MEL-5, 48 h
How it was run: (§1)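 NCI 60-human-tumor-cell-line panel, with compounds tested over a 5-log dose range. Values are taken from dose-response curves as log10 molar concentrations: GI50 is 50% net growth inhibition, TGI is total growth inhibition, and LC50 is 50% net cell death.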

[2] = test system: SK-MEL-2; test: Growth inhibition of human SK-MEL-2 cells after 48 hrs by sulforhodamine B assay; details: SK-MEL-2, 48 h; how it was run: as §1
[3] = test system: NCI-H226; test: Growth inhibition of human NCI-H226 cells after 48 hrs by sulforhodamine B assay; details: NCI-H226, 48 h; how it was run: as §1
[4] = test system: SF-539; test: Growth inhibition of human SF539 cells after 48 hrs by sulforhodamine B assay; details: SF-539, 48 h; how it was run: as §1
[5] = test system: TK-10; test: Growth inhibition of human TK10 cells after 48 hrs by sulforhodamine B assay; details: TK-10, 48 h
How it was run: (§2)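 Run in the NCI 60-human-tumour-cell-line panel, tested over a 5-log dose range. Dose–response curves gave three values per cell line, each as a log10 molar concentration: GI50 (50% inhibition of net cell growth), TGI (total inhibition of net growth) and LC50 (50% net cell death). The mean graph midpoint is the arithmetic mean over all lines, with insensitive lines entered at the highest concentration tested.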

[6] = test system: DU-145; test: Growth inhibition of human DU145 cells after 48 hrs by sulforhodamine B assay; details: DU-145, 48 h; how it was run: as §1
[7] = test system: HT-29; test: Growth inhibition of human HT-29 cells after 48 hrs by sulforhodamine B assay; details: HT-29, 48 h; how it was run: as §1
[8] = test system: COLO 205; test: Growth inhibition of human COLO205 cells after 48 hrs by sulforhodamine B assay; details: COLO 205, 48 h; how it was run: as §1
[9] = test system: SF-295; test: Growth inhibition of human SF295 cells after 48 hrs by sulforhodamine B assay; details: SF-295, 48 h; how it was run: as §1
[10] = test system: A549; test: Growth inhibition of human A549 cells after 48 hrs by sulforhodamine B assay; details: A549, 48 h; how it was run: as §1
[11] = test system: KM12; test: Growth inhibition of human KM12 cells after 48 hrs by sulforhodamine B assay; details: KM12, 48 h; how it was run: as §1
[12] = test system: ACHN; test: Growth inhibition of human ACHN cells after 48 hrs by sulforhodamine B assay
[13] = test system: UACC-257; test: Growth inhibition of human UACC257 cells after 48 hrs by sulforhodamine B assay; details: UACC-257, 48 h; how it was run: as §2
[14] = test system: SK-OV-3; test: Growth inhibition of human SKOV3 cells after 48 hrs by sulforhodamine B assay; details: SK-OV-3, 48 h; how it was run: as §1
[15] = test system: A498; test: Growth inhibition of human A498 cells after 48 hrs by sulforhodamine B assay; details: A498, 48 h; how it was run: as §1
[16] = test system: RXF 393; test: Growth inhibition of human RXF393 cells after 48 hrs by sulforhodamine B assay; details: RXF 393, 48 h; how it was run: as §1
[17] = test system: MOLT-4; test: Growth inhibition of human MOLT4 cells after 48 hrs by sulforhodamine B assay; details: MOLT-4, 48 h; how it was run: as §1
[18] = test system: SNB-75; test: Growth inhibition of human SNB75 cells after 48 hrs by sulforhodamine B assay; details: SNB-75, 48 h; how it was run: as §2
[19] = test system: HOP-92; test: Growth inhibition of human HOP92 cells after 48 hrs by sulforhodamine B assay; details: HOP-92, 48 h; how it was run: as §1
[20] = test system: SR; test: Growth inhibition of human SR cells after 48 hrs by sulforhodamine B assay; how it was run: as §2
[21] = test system: BT-549; test: Growth inhibition of human BT549 cells after 48 hrs by sulforhodamine B assay; details: BT-549, 48 h; how it was run: as §1
[22] = test system: NCI-H460; test: Growth inhibition of human NCI-H460 cells after 48 hrs by sulforhodamine B assay; details: NCI-H460, 48 h; how it was run: as §1
[23] = test system: NCI-H23; test: Growth inhibition of human NCI-H23 cells after 48 hrs by sulforhodamine B assay; details: NCI-H23, 48 h; how it was run: as §1
[24] = test system: HCT-116; test: Growth inhibition of human HCT116 cells after 48 hrs by sulforhodamine B assay; details: HCT-116, 48 h; how it was run: as §1
[25] = test system: MDA-MB-231; test: Growth inhibition of human MDA-MB-231 cells after 48 hrs by sulforhodamine B assay; details: MDA-MB-231, 48 h; how it was run: as §1
[26] = test system: EKVX; test: Growth inhibition of human EKVX cells after 48 hrs by sulforhodamine B assay; how it was run: as §1
[27] = test system: SN12C; test: Growth inhibition of human SN12C cells after 48 hrs by sulforhodamine B assay; how it was run: as §2
[28] = test system: OVCAR-5; test: Growth inhibition of human OVCAR5 cells after 48 hrs by sulforhodamine B assay; details: OVCAR-5, 48 h; how it was run: as §1
[29] = read-out: pLC50 (the source's name) (converted)

## Nc1cc(N)c2nc(-c3ccccc3)c(NCc3ccc(F)cc3)nc2c1
[1]
  GI50: 1.86 µM
[1]; [29]
  CC50: 6.92 µM
[1]; read-out: pTGI (converted)
  TGI: 3.63 µM
[2]
  GI50: 5.25 µM
[2]; [29]
  CC50: > 100 µM
[2]; read-out: pTGI (converted)
  TGI: > 100 µM
[3]
  GI50: 22.4 µM
  LC50: > 100 µM
[3]; read-out: pTGI (converted)
  TGI: 47.9 µM
[4]
  GI50: 1.82 µM
  LC50: 6.92 µM
[4]; read-out: pTGI (converted)
  TGI: 3.55 µM
[5]
  GI50: 5.89 µM
[5]; [29]
  CC50: 53.7 µM
[5]; read-out: pTGI (converted)
  TGI: 20 µM
[6]
  GI50: 1.51 µM
[6]; [29]
  CC50: 9.77 µM
[6]; read-out: pTGI (converted)
  TGI: 3.8 µM
[7]
  GI50: 3.16 µM
  LC50: > 100 µM
[7]; read-out: pTGI (converted)
  TGI: 12.6 µM
[8]
  GI50: 2.51 µM
  LC50 (50% net cell kill): > 100 µM
[8]; read-out: pTGI (converted)
  TGI: 6.17 µM
[9]
  GI50: 3.47 µM
  LC50 (50% net cell kill): 64.6 µM
[9]; read-out: pTGI (converted)
  TGI: 13.5 µM
[10]
  GI50: 17.8 µM
  LC50: 69.2 µM
[10]; read-out: pTGI (converted)
  TGI: 34.7 µM
[11]
  GI50: 2.82 µM
  LC50 (50% net cell kill): > 100 µM
[11]; read-out: pTGI (converted)
  TGI: 7.41 µM
[12]
  GI50: 1.7 µM
[12]; [29]
  CC50: 5.62 µM
[12]; read-out: pTGI (converted)
  TGI: 3.09 µM
[13]
  GI50: 2.04 µM
[13]; [29]
  CC50: 8.91 µM
[13]; read-out: pTGI (converted)
  TGI: 4.27 µM
[14]
  GI50: 12.9 µM
[14]; [29]
  CC50: 53.7 µM
[14]; read-out: pTGI (converted)
  TGI: 26.3 µM
[15]
  GI50: 17 µM
[15]; [29]
  CC50: 57.5 µM
[15]; read-out: pTGI (converted)
  TGI: 30.9 µM
[16]
  GI50: 12.3 µM
[16]; [29]
  CC50: 60.3 µM
[16]; read-out: pTGI (converted)
  TGI: 26.9 µM
[17]
  GI50: > 100 µM
  LC50: > 100 µM
[17]; read-out: pTGI (converted)
  TGI: > 100 µM
[18]
  GI50: 2.14 µM
  LC50: > 100 µM
[18]; read-out: pTGI (converted)
  TGI: 5.01 µM
[19]
  GI50: 3.31 µM
  LC50 (50% net cell death): > 100 µM
[19]; read-out: pTGI (converted)
  TGI: 6.92 µM
[20]
  GI50: 4.07 µM
  LC50 (concentration giving 50% net cell death): > 100 µM
[20]; read-out: pTGI (converted)
  TGI: > 100 µM
[21]
  GI50: 1.7 µM
[21]; [29]
  CC50: 6.31 µM
[21]; read-out: pTGI (converted)
  TGI: 3.24 µM
[22]
  GI50: 4.07 µM
  LC50 (50% net cell kill): > 100 µM
[22]; read-out: pTGI (converted)
  TGI: 25.7 µM
[23]
  GI50: 2.4 µM
  LC50 (50% net cell kill concentration): 8.91 µM
[23]; read-out: pTGI (converted)
  TGI: 4.57 µM
[24]
  GI50: 12.9 µM
  LC50 (concentration causing 50% net cell death): > 100 µM
[24]; read-out: pTGI (converted)
  TGI: > 100 µM
[25]
  GI50: 2.14 µM
[25]; [29]
  CC50: 19.5 µM
[25]; read-out: pTGI (converted)
  TGI: 5.13 µM
[26]
  GI50: 1.91 µM
  LC50 (50% net cell kill): 8.71 µM
[26]; read-out: pTGI (converted)
  TGI: 4.07 µM
[27]
  GI50: 7.59 µM
[27]; [29]
  CC50: 64.6 µM
[27]; read-out: pTGI (converted)
  TGI: 23.4 µM
[28]
  GI50: 2.63 µM
[28]; [29]
  CC50: > 100 µM
[28]; read-out: pTGI (converted)
  TGI: 7.59 µM
